Screening data: PubChem BioAssay, Johns Hopkins Ion Channel Center
Only some compounds are listed: those with a hit (about 3.7% of all), similar ones and a draw of the others.
Kir21 inh: inhibitors of mouse Kir2.1 inward-rectifier potassium channel; B-score at 10 µM; Inward rectifier potassium channel 2 (Mus musculus), P35561; HEK293-Kir2.1, FluxOR thallium flux fluorescence; active compounds read low; AID 1672, 2009; 0.85% of 310,000 active;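 active = fluorescence ratio B-score at or below minus 3 SD of library scores, with starting-brightness B-score within 2 SD, cut at about -4.2 in these data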;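 also: channel flux triggered by added potassium and thallium sulfate stimulus; B-score of peak minus minimum fluorescence over baseline after thallium stimulus; more negative B-score means stronger Kir2.1 block with less thallium influx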
Target sequence (P35561 whole entry, looked up): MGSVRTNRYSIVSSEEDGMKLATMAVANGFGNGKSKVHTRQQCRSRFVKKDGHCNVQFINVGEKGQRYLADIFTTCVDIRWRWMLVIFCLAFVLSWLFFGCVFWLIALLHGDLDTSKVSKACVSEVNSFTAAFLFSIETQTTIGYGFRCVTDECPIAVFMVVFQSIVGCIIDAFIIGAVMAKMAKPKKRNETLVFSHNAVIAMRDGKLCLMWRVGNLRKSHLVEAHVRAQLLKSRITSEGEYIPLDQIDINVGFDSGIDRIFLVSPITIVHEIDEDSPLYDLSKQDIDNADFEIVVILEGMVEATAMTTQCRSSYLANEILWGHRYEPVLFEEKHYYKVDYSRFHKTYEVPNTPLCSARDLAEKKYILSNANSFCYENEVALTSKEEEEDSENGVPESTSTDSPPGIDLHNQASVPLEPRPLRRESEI
KCNK3 block: human KCNK3 channel inhibitors, primary screen, CHO cells, FluxOR thallium flux, B-score. 0.84% of 340,000 active. FluxOR fluorescence; active compounds read low. Potassium channel subfamily K member 3 (Homo sapiens), O14649. B-score at 10 µM;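 active = B-score under library mean minus 4 SD, starting fluorescence ratio at most library mean plus 5 SD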;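 also: more negative B-score means stronger inhibition of thallium flux through KCNK3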
KCNQ1 pot: potentiators or activators of KCNQ1 channel, primary screen, cell-based, thallium flux, high-throughput. Potassium voltage-gated channel subfamily KQT member 1 (Homo sapiens), P51787. CHO-K1 KCNQ1, thallium flux FluxOR fluorescence; active compounds read high. B-score at 10 µM. 0.35% of 310,000 active. AID 2648, 2010;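 active = fluorescence ratio B-score, a plate-corrected score, at least three library SD, with initial intensity B-score within 5 SD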
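Schedule – 37 °C overnight plating, 90-min dark dye load, 20-min compound pretreatment · System – stable KCNQ1 CHO-K1 line · Probe or stimulus – thallium- and potassium-containing depolarizing buffer · Measured by – kinetic FluxOR fluorescence, 10 s baseline plus 110 s post-stimulus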
KCNQ1 block: inhibitors of human KCNQ1 channel, primary screen, cell-based, thallium flux, high-throughput; Potassium voltage-gated channel subfamily KQT member 1 (Homo sapiens), P51787; B-score at 10 µM; 1.3% of 310,000 active; CHO-K1 KCNQ1, FluxOR thallium flux fluorescence; active compounds read high;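 active = compounds whose thallium flux B-score, printed positive for inhibition, exceeds three library SD while starting fluorescence stays within three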;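 also: channel opened by potassium depolarization with thallium stimulus after 20 min compound exposure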
KCNK9 inh: KCNK9 potassium channel inhibitors, primary screen, HEK293 cells, thallium flux. FluxOR thallium flux fluorescence; active compounds read low. 1.2% of 310,000 active. B-score at 10 µM. Potassium channel subfamily K member 9 (Homo sapiens), Q9NPC2;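 active = ratio B-score over 3 SD below the library mean, with starting fluorescence within 5 SD of its mean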;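 also: negative B-score means less thallium flux so channel inhibition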
hERG protect: hERG rescue from dofetilide block, primary screen, cell-based, CHO-hERG, FluxOR thallium flux, dofetilide IC70 | Voltage-gated inwardly rectifying potassium channel KCNH2 (Homo sapiens), Q12809 | dofetilide IC70 present | activation (rescue from dofetilide block), less the hit threshold, % at 10 µM | 0.51% of 310,000 active | AID 1511, 2009;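 active = activation above the mean of controls blocked by dofetilide plus 5 SD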;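 also: thallium influx through hERG after potassium depolarization seen as dye fluorescence rise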
The depositor's hits bear a star; i = inactive; . = no result shown.

SMILES | Kir21 inh | KCNK3 block | KCNQ1 pot | KCNQ1 block | KCNK9 inh | hERG protect
O=C1c2cccnc2C(=O)N1Cc1ccc(S(=O)(=O)N2CCN(c3ccccc3)CC2)cc1 | 0.03 | i | i | i | i | -2
COc1ccc(-c2csc(NC(=O)Cc3ccccc3F)n2)c(OC)c1 | 0.85 | i | i | i | -6.9* | -7
COc1ccc(Nc2nc3ccccc3nc2-n2nc(C)cc2C)cc1 | -0.04 | i | i | i | -7.2* | -8
COc1ccccc1CN=C1Nc2ccccc2CS1 | -13* | i | i | i | i | -10
COc1ccc(C(=O)N2CCc3[nH]nc(-c4ccccc4)c3C2)cc1 | -0.43 | i | i | i | i | -12
Cc1nn(C)c(C(=O)N2CCN(C(=O)c3ccco3)CC2)c1Br | 0.02 | i | i | i | i | -1
CCCOc1ccc(CN(CCC#N)C(=S)NC(=O)c2ccccc2)cc1 | -0.41 | i | 14* | i | i | 59*
CC(=O)Nc1ccc(NC(=O)C(=O)N/N=C/c2cccnc2)cc1 | -0.81 | i | i | i | i | -8
OC(CNCc1ccccc1)Cn1ccc2ccccc21 (stereo unspecified) | -5.2* | i | i | i | i | -4
Cc1noc(C)c1COC(=O)COc1cccc2c1OC(C)(C)C2 | -5.5* | i | i | i | i | -8
CCOc1nc2ccccc2nc1C | 0.74 | i | i | i | i | -3
CCC(C)OC(=O)C[N+](C)(C)CCOC1CC2CCC1(C)C2(C)C (stereo unspecified) | -2.1 | i | i | 7* | i | -9
O=C(Nc1cc(Sc2ccccn2)cc([N+](=O)[O-])c1)c1ccc(Cl)cc1 | -0.72 | i | i | i | i | -4
S=c1ncc2[nH]c(=S)[nH]c2[nH]1 | . | i | . | . | . | .
CCOC(=O)c1cnc2c(OC)cccc2c1Oc1ccccc1 | -7.9* | i | i | i | i | -7
CC(Cc1ccccc1)N1C(=O)c2cccc([N+](=O)[O-])c2C1=O (stereo unspecified) | 2.1 | i | i | i | i | -2
O=C(O)CNS(=O)(=O)c1ccc(Br)s1 | -1.1 | i | i | i | i | -6
COc1ccccc1Nc1cc(C(=O)NCc2cccnc2)c2ccccc2n1 | 0.23 | i | i | i | i | -7
Cc1ccc(NC(=O)CN2C(=O)S/C(=C\c3ccc(-c4cccc(C(=O)O)c4C)o3)C2=O)cc1 | -10 | . | i | i | i | 15*
CC(=O)N(CCCCl)C(C#N)c1ccccc1 (stereo unspecified) | -1.6 | i | i | i | i | -5
CCCC(C(=O)Nc1cccc(S(=O)(=O)N2CCCC2)c1)c1ccccc1 (stereo unspecified) | -0.45 | i | i | i | -7.4* | -11
O=S(=O)(c1ccc(Cl)cc1)N1CCN(C(=S)Nc2ccc(F)c(Cl)c2)CC1 | -0.36 | i | i | i | i | -7
CCC(C)n1c(=S)[nH]c2c(sc3ccc([N+](=O)[O-])cc32)c1=O (stereo unspecified) | 1.2 | i | i | i | i | 105*
CCC(=NN=C(CC)c1ccccc1O)c1ccccc1O | . | -9.9* | . | . | . | .
O=C(Nc1ccc([N+](=O)[O-])cc1)/C(=C/c1cccc([N+](=O)[O-])c1)NC(=O)C1CCCCC1 | -0.32 | i | i | i | -6.9* | -4
SMILES | Kir21 inh | KCNK3 block | KCNQ1 pot | KCNQ1 block | KCNK9 inh | hERG protect
N#Cc1cccc(NC(=O)c2nc(-c3ccccc3)n(-c3ccccc3)n2)c1 | 0.72 | i | i | i | i | 7.1*
CCOc1ccc(N2CC(C(=O)NC3=NCCS3)CC2=O)cc1 (stereo unspecified) | 0.05 | i | i | i | i | -8
S=c1[nH]nc(-c2ccccc2)n1/N=C/c1ccc(-c2ccccc2Cl)o1 | 0.83 | i | 8* | i | i | 4
O=C(NC(=S)Nc1cccc(Cl)c1N1CCCCC1)c1ccco1 | 0.41 | i | 16* | i | i | 3
CCC1(C(=O)O)NC(c2cc(OC)ccc2O)C2C(=O)N(Cc3ccccc3)C(=O)C21 (stereo unspecified) | -0.01 | i | i | i | i | 5.5*
CC1=NN(c2nc(-c3ccc(C)cc3)cs2)C(=O)C1N=Nc1cccc(O)c1 (stereo unspecified) | -0.71 | i | i | i | i | -20
COc1ccc(C(=O)N=c2sc3c(C)ccc(OC)c3n2C)cc1 | -0.42 | i | i | i | -7* | -10
Cc1nn(-c2ccccc2)c(C)c1/C=N/NC(=O)CSc1nnc(SCc2ccccc2Cl)s1 | 0.73 | i | i | 6* | i | -13
CCOC(=O)C(Cc1ccccc1)C(=O)Nc1ccc(NC(=O)C(Cc2ccccc2)C(=O)OCC)cc1 (stereo unspecified) | 0.09 | i | i | i | i | -10
COc1c(Cl)ccc(Cl)c1C(=O)OCC(=O)O | 0.96 | i | i | i | i | -10
OC(CNC1CCCc2ccccc21)COc1c(Cl)cccc1Cl (stereo unspecified) | -8.9* | i | i | i | i | -8
O=C(COC(=O)c1ccc([N+](=O)[O-])o1)Nc1ncc(Cl)cc1Cl | . | i | . | . | . | .
O=C(Oc1ccccc1C(=O)Nc1ccccc1)c1ccccc1Br | -1.4 | i | i | i | i | -13
COc1ccc(CN(C(=O)CSc2nnc(-c3ccccc3C)o2)c2ccc(F)cc2)cc1 | 0.39 | i | i | 6* | i | -15
Cc1ccc(N(C)C(=O)C2CCCN2S(=O)(=O)c2ccc3c(c2)n(C)c(=O)c(=O)n3C)cc1 (stereo unspecified) | -0.43 | i | i | i | i | -12
Cc1ccc(Nc2nc(Nc3ccc(C)cc3)nc(SC3=NCCS3)n2)cc1 | -0.14 | i | i | i | i | -8
CC(C)(C)NC(=O)C(c1ccncc1)N(C(=O)c1csnn1)c1cccc2ccccc12 (stereo unspecified) | -0.27 | i | i | i | i | 3
COc1ccc(OC)c(NC(=O)COc2coc(CN3CCc4ccccc43)cc2=O)c1 | -0.09 | i | i | i | i | -10
C=CCN(CC=C)C(=S)NC(=O)/C=C/c1ccc(OC)cc1 | 1.6 | i | i | i | i | 12*
